# ChEMBL document CHEMBL1142890, “Structure-antibacterial activity of arylcarbonyl- and arylsulfonyl-piperazine 5-triazolylmethyl oxazolidinones” (2007)
# Tests used:
# Enterococcus [1] = assay: Antimicrobial activity against vancomycin-resistant Enterococcus by agar dilution method; format: functional
# Procedure, shortened: (§1)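 Agar dilution per CLSI on Mueller-Hinton agar, test agents at 0.12 to 8 µg/ml; test compounds dissolved in 20% water in DMSO, linezolid in 40% water in ethanol, vancomycin in water. Clinical isolates inoculated at final 10^7 CFU/ml, incubated 35 °C for 18 h. MIC = lowest concentration completely inhibiting growth; reported as range across isolates.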
# Staphylococcus aureus [2] = assay: Antimicrobial activity against methicillin-resistant Staphylococcus aureus by agar dilution method; format: functional; procedure, shortened: as §1
# Escherichia coli = assay: Antimicrobial activity against Escherichia coli ATCC 25922; format: functional
# Enterococcus [3] = assay: Antimicrobial activity against vancomycin-sensitive Enterococcus by agar dilution method; format: functional; procedure, shortened: as §1
# Staphylococcus aureus [4] = assay: Antimicrobial activity against Staphylococcus aureus ATCC 25923 by agar dilution method
# Staphylococcus aureus [5] = assay: Antimicrobial activity against Staphylococcus aureus ATCC 25922 in presence of 50% human plasma […]; format: functional; settings: ATCC 25923, Plasma, in the assay text read “ATCC 25923” for “ATCC 25922”
# Procedure, shortened: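 S. aureus ATCC 25923 tested in Mueller–Hinton broth supplemented with 50% human plasma. Test compounds dissolved in 20% water in DMSO. Inoculum 10⁷ CFU/ml, incubated 35 °C for 18 h. MIC was the lowest concentration completely inhibiting growth.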
# Staphylococcus [6] = assay: Antimicrobial activity against methicillin-susceptible coagulase-negative staphylococcus by agar dilution method; format: functional; procedure, shortened: as §1
# Streptococcus pneumoniae = assay: Antimicrobial activity against Streptococcus pneumoniae by agar dilution method; format: functional
# Procedure, shortened: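 Agar dilution per CLSI on Mueller–Hinton agar holding drug dilutions from 0.12 to 8 µg/ml. Staphylococci and enterococci tested on plain MH agar, S. pneumoniae on MH agar with 5% sheep blood. Test compounds dissolved in 20% water in DMSO. Inoculum 10⁷ CFU/ml, incubated 35 °C for 18 h. MIC was the lowest concentration giving complete growth inhibition.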
# Moraxella catarrhalis = assay: Antimicrobial activity against Moraxella catarrhalis; format: functional
# Staphylococcus [7] = assay: Antimicrobial activity against methicillin-resistant coagulase-negative Staphylococcus by agar dilution method; format: functional; procedure, shortened: as §1
# Haemophilus influenzae = assay: Antimicrobial activity against Haemophilus influenzae; format: functional
# Staphylococcus aureus [8] = assay: Antimicrobial activity against methicillin-susceptible Staphylococcus aureus by agar dilution method; format: functional; procedure, shortened: as §1
SMILES,MIC (Enterococcus [1]),MIC (Staphylococcus aureus [2]),MIC (Escherichia coli),MIC (Enterococcus [3]),MIC (Staphylococcus aureus [4]),MIC (Staphylococcus aureus [5]),MIC (Staphylococcus [6]),MIC (Streptococcus pneumoniae),MIC (Moraxella catarrhalis),MIC (Staphylococcus [7]),MIC (Haemophilus influenzae),MIC (Staphylococcus aureus [8])
O=C(/C=C/c1ccccc1)N1CCN(c2ccc(N3C[C@H](Cn4ccnn4)OC3=O)cc2F)CC1,0.25 µg/mL,0.25 µg/mL,≥ 8 µg/mL,0.5 µg/mL,0.5 µg/mL,> 8 µg/mL,0.25 µg/mL,1 µg/mL,≥ 8 µg/mL,0.25 µg/mL,≥ 8 µg/mL,0.25 µg/mL
Cc1cccc(C(=O)N2CCN(c3ccc(N4C[C@H](Cn5ccnn5)OC4=O)cc3F)CC2)c1,0.5 µg/mL,0.25 µg/mL,≥ 8 µg/mL,0.5 µg/mL,0.5 µg/mL,8 µg/mL,0.25 µg/mL,1 µg/mL,≥ 8 µg/mL,0.25 µg/mL,≥ 8 µg/mL,0.25 µg/mL
O=C1O[C@@H](Cn2ccnn2)CN1c1ccc(N2CCN(S(=O)(=O)c3ccccc3)CC2)c(F)c1,0.5 µg/mL,0.5 µg/mL,≥ 8 µg/mL,2 µg/mL,2 µg/mL,8 µg/mL,0.5 µg/mL,1 µg/mL,≥ 8 µg/mL,0.5 µg/mL,≥ 8 µg/mL,0.5 µg/mL
O=C(/C=C/c1ccccc1Cl)N1CCN(c2ccc(N3C[C@H](Cn4ccnn4)OC3=O)cc2F)CC1,0.25 µg/mL,0.25 µg/mL,≥ 8 µg/mL,0.5 µg/mL,0.5 µg/mL,> 8 µg/mL,0.25 µg/mL,4 µg/mL,≥ 8 µg/mL,0.25 µg/mL,≥ 8 µg/mL,0.25 µg/mL
COc1ccccc1C(=O)N1CCN(c2ccc(N3C[C@H](Cn4ccnn4)OC3=O)cc2F)CC1,1 µg/mL,1 µg/mL,≥ 8 µg/mL,1 µg/mL,1 µg/mL,4 µg/mL,0.25 µg/mL,1 µg/mL,≥ 8 µg/mL,0.25 µg/mL,≥ 8 µg/mL,0.5 µg/mL
O=C(Cc1ccccc1)N1CCN(c2ccc(N3C[C@H](Cn4ccnn4)OC3=O)cc2F)CC1,1 µg/mL,0.5 µg/mL,≥ 8 µg/mL,0.5 µg/mL,2 µg/mL,4 µg/mL,0.5 µg/mL,0.5 µg/mL,≥ 8 µg/mL,0.5 µg/mL,≥ 8 µg/mL,0.5 µg/mL
O=C(c1ccco1)N1CCN(c2ccc(N3C[C@H](Cn4ccnn4)OC3=O)cc2F)CC1,0.5 µg/mL,0.5 µg/mL,≥ 8 µg/mL,0.5 µg/mL,1 µg/mL,4 µg/mL,0.25 µg/mL,0.25 µg/mL,≥ 8 µg/mL,0.25 µg/mL,≥ 8 µg/mL,0.5 µg/mL
O=C1O[C@@H](Cn2ccnn2)CN1c1ccc(N2CCN(S(=O)(=O)c3cccs3)CC2)c(F)c1,0.5 µg/mL,0.5 µg/mL,≥ 8 µg/mL,0.5 µg/mL,1 µg/mL,> 8 µg/mL,0.5 µg/mL,1 µg/mL,≥ 8 µg/mL,0.5 µg/mL,≥ 8 µg/mL,0.5 µg/mL
